What was measured:
[1] = target: T1, Urease subunit alpha/Urease subunit beta (Helicobacter pylori (strain ATCC 700392 / 26695) (Campylobacterpylori), UniProt P69996); test: Inhibition of Helicobacter pylori ATCC 43504 urease-mediated ammonia production preincubated for 1.5 hrs by indophenol method
[2] = target: Urease subunit alpha/Urease subunit beta (Helicobacter pylori (strain ATCC 700392 / 26695) (Campylobacterpylori)) (UniProt P69996+P14916); test: Ratio of acetohydroxamic acid IC50 to compound IC50 for Helicobacter pylori ATCC 43504 urease
Chain of Urease subunit alpha/Urease subunit beta (Helicobacter pylori (strain ATCC 700392 / 26695) (Campylobacterpylori)) (P14916 whole entry, looked up): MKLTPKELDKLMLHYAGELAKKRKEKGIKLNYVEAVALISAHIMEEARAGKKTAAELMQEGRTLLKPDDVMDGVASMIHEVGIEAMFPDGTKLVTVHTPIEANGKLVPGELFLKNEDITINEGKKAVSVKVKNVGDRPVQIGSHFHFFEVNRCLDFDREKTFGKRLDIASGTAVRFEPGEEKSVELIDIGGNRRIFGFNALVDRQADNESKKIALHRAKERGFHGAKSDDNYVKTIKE
Chain of Urease subunit alpha/Urease subunit beta (Helicobacter pylori (strain ATCC 700392 / 26695) (Campylobacterpylori)) (P69996 whole entry, looked up): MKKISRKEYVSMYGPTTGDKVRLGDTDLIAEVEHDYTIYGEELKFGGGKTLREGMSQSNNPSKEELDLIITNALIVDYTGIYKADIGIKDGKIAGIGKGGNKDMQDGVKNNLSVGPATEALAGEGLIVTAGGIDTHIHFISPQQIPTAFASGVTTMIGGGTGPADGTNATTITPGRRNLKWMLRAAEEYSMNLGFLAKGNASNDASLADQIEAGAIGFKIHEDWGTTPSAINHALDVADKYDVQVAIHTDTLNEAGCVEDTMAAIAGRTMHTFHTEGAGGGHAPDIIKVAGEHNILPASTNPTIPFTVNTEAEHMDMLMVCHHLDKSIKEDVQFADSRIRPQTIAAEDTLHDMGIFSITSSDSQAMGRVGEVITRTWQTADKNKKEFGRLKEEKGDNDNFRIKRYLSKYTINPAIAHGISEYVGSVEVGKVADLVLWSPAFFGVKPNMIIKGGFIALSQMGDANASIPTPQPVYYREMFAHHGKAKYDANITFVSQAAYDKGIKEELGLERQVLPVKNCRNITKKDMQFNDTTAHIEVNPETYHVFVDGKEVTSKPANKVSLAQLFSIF

[3] = target: T1, Urease subunit alpha/Urease subunit beta; test: Competitive inhibition of Helicobacter pylori ATCC 43504 urease using urea as substrate by Lineweaver-Burk/Dixon plot analysis
Method in brief: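 Crude urease from H. pylori ATCC 43504, grown 24 h at 37 °C under microaerobic conditions in Brucella broth with 10% heat-inactivated horse serum. Enzyme (10 U) was pre-incubated with inhibitor for 1.5 h at room temperature. Ammonia was read by the indophenol method while urea varied at several inhibitor levels. Ki came from a Lineweaver–Burk slope replot x-intercept or a Dixon plot intersection. Run in triplicate.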

T1 sequence (P69996 whole entry): as the sequence (P69996 whole entry, looked up) above
T1 sequence (P14916 whole entry, further chain): as the sequence (P14916 whole entry, looked up) above

O=C1CC(c2ccc(O)cc2)Oc2cc(O)cc(O)c21 (stereo not given) was tested, and the IC50 [1] was 328 µM.
COc1ccc(C2COc3cc(OC)ccc3C2O)cc1 (stereo not given) showed an IC50 [1] of 3870 µM.
With COc1ccc(-c2cc(=O)c3c(OC)c(OC)c(OC)c(OC)c3o2)cc1 [TANGERETIN] the IC50 [1] was 4630 µM.
O=c1c(-c2ccc(O)cc2)coc2cc(O)ccc12 [DAIDZEIN] showed an IC50 [1] of 556 µM.
For COc1ccc(C2COc3cc(O)ccc3C2)cc1 (stereo not given), the IC50 [1] was 358 µM.
For O=c1cc(-c2ccc(O)c(O)c2)oc2cc(O)cc(O)c12 [LUTEOLIN], the IC50 [1] was 35.4 µM.
COc1ccc(C2C=Cc3c(OC)c(OC)c(OC)c(OC)c3O2)cc1 (stereo not given) gave an IC50 [1] of 4170 µM.
Work on O=c1c(O)c(-c2ccc(O)c(O)c2)oc2cc(O)cc(O)c12 [QUERCETIN] yielded an IC50 [1] of 11 µM.
Work on COc1ccc(C(C)C(=O)c2ccc(O)cc2O)cc1 (stereo not given) yielded an IC50 [1] of 1050 µM.
For COc1ccc(C2CC(O)c3c(OC)c(OC)c(OC)c(OC)c3O2)cc1 (stereo not given), the IC50 [1] was 4850 µM.
For COc1ccc(C2COc3cc(OC)ccc3C2)cc1 (stereo not given), the IC50 [1] was 1780 µM.
Work on Oc1ccc(C2COc3cc(O)ccc3C2)cc1 (stereo not given) yielded an IC50 [1] of 92.9 µM.
In the case of COc1ccc(C2=COc3cc(O)ccc3C2)cc1, the IC50 [1] is reported as 86.2 µM.
For COc1cc(O)c(C(=O)CCc2ccccc2)c(OC)c1, the IC50 [1] was 1670 µM.
Compound COc1cc(O)c(C(=O)/C=C/c2ccccc2)c(OC)c1 [FLAVOKAWAIN B] has an IC50 [1] of 1220 µM.
Compound O=c1cc(-c2ccccc2)oc2cc(O)c(O)c(O)c12 [BAICALEIN] has an IC50 [1] of 291 µM.
Compound COc1cc(O)c(C(=O)CCc2ccccc2)c(O)c1 has an IC50 [1] of 978 µM.
In the case of Oc1cc(O)c2c(c1)OC(c1ccc(O)c(O)c1)C=C2 (stereo not given), the IC50 [1] is reported as 4.42 µM.
Compound COc1ccc(-c2coc3cc(O)ccc3c2=O)cc1 [FORMONONETIN] has an IC50 [1] of 2000 µM.
Compound Oc1ccc(C2=COc3c(ccc(O)c3O)C2)cc1 has a Ratio IC50 [2] of 20, an IC50 [1] of 0.85 µM and a Ki [3] of 0.641 µM.
In the case of COc1ccc(C(C)C(=O)c2ccc(OC)cc2O)cc1 (stereo not given), the IC50 [1] is reported as 2180 µM.
In the case of O=c1cc(-c2ccccc2)oc2cc(O)cc(O)c12 [CHRYSIN], the IC50 [1] is reported as 302 µM.
In the case of Oc1cc2c(c(O)c1O)C=CC(c1ccccc1)O2 (stereo not given), the IC50 [1] is reported as 22.1 µM.
With COc1ccc(-c2coc3cc(OC)ccc3c2=O)cc1 the IC50 [1] was 3530 µM.
Oc1cc(O)c2c(c1)OC(c1ccccc1)C=C2 (stereo not given) showed an IC50 [1] of 33.2 µM.
COc1ccc(C2=CCc3c(OC)c(OC)c(OC)c(OC)c3O2)cc1 gave an IC50 [1] of 3790 µM.
For O=c1cc(-c2ccc(O)cc2)oc2cc(O)cc(O)c12 [APIGENIN], the IC50 [1] was 138 µM.
COc1cc(OC)c2c(=O)cc(-c3ccccc3)oc2c1 [CHRYSIN DIMETHYL ETHER] gave an IC50 [1] of 2180 µM.

From ChEMBL document CHEMBL2375294, “Synthesis, structure-activity relationship analysis and kinetics study of reductive derivatives of flavonoids as Helicobacter pylori urease inhibitors” (Eur J Med Chem, 2013)
